Measured values from PubChem BioAssay AID602159 (Southern Research Specialized Biocontainment Screening …, 2011).

Tested on: HEp-2 RSV CPE, time of addition, CellTiter-Glo viability
Assay: stage of RSV life cycle blocked in HEp-2 – cell-based, set 2, mechanism study for RSV inhibitor project, late-stage follow-up (AID 602159)
Conditions: at 25 µM, stronger effect = higher value
How it was run: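 Material: HEp-2 cell monolayers infected with respiratory syncytial virus | Reagent: RSV Long, MOI 0.12 | Dosing: 25 µM single dose, 0.5% DMSO | Schedule: Compound dosing 1 h pre- to 24 h post-infection, six-day incubation | Technique: CellTiter-Glo luminescence | Read-out: % cell viability per addition time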

[1] = measured here: added 1 h before infection
[2] = measured here: added 1 h post infection
[3] = measured here: added 12 h post infection
[4] = measured here: added 24 h post infection

| SMILES | viability (added 21 h post infection) | viability (added at infection) | viability [1] | viability [2] | viability [3] | viability [4] |
| --- | --- | --- | --- | --- | --- | --- |
| CN(C)c1ccc(Cn2c(=O)n(Cc3ccc(C(=O)NCC4COC4)cc3)c(=O)c3ccccc32)cc1 | 96.4% | 91.3% | 90.1% | 91.6% | 73.2% | 78.7% |
| COCCCNC(=O)c1ccc(Cn2c(=O)c3ccccc3n(Cc3ccc([N+](=O)[O-])cc3)c2=O)cc1 | 80.1% | 72.1% | 52.3% | 70.2% | 81.9% | 68% |
| COCCCNC(=O)c1ccc(Cn2c(=O)c3ccccc3n(Cc3ccc(C(C)C)cc3)c2=O)cc1 | 38.8% | 44% | 49.5% | 42.9% | 43.8% | 31.1% |
